Active and inactive are the calls of the source. The rule behind the calls is not given here.
Columns and labels:
[1] = test system: Human immunodeficiency virus 1; assay: Antiviral activity against HIV1 Ba-L in human MDM assessed as inhibition integration of virus to host cell genome at 10 nM; type: functional, organism-based
MT2 = assay: Inhibition of Vpu ion channel in 0.05 MOI HIV1 infected in MT2 cells assessed as viral inhibition measured after 7 days by […]; conditions: Human immunodeficiency virus 1
[2] = Inhibition of Vpu ion channel in HIV1 92UG029 in human MDM assessed as inhibition of vrius release; set-up: species or system Human immunodeficiency virus 1
[3] = Selectivity index, ratio of TC50 for human MDM cells to EC50 for HIV1 92UG029 infected in human MDM cells; type: toxicity, cell-based; conditions: read-out: Selectivity Index
[4] = test system: Human immunodeficiency virus 2; assay: Antiviral activity against 0.05 MOI HIV2 chronically infected in 7-14 days differentiated human MDM cells assessed as viral inhibition measured after 7 days; type: functional, organism-based
In short: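 Day 14 MDM from 3 seronegative donors were infected with HIV-2, or with HIV-1 Ba-L as a positive control, at MOI 0.05 for 7 days. Cells were then washed free of extracellular virus and cultured ± 10 μM compound for a further 7 days. Day 28 supernatants were assayed for RT activity by chemiluminescent ELISA, with recombinant RT as the standard.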

MDM [5] = assay: Inhibition of Vpu ion channel in 0.01 MOI HIV1 Ba-L infected in 7 days differentiated human MDM cells assessed as number of gag copy; type: cell-based; conditions: Human immunodeficiency virus 1
In short: (§1)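 MDM differentiated for 7, 10 or 14 days were infected with HIV-1 Ba-L across a range of MOIs, washed three times with PBS and cultured 7 days with 10 μM compound or equal-volume DMSO. On day 7 postinfection, supernatant RT activity was measured (and infectivity on TZM-bl cells). Cell lysates went to real-time PCR for LTR-gag DNA, normalised to albumin copies.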

MDM [6] = assay: Inhibition of Vpu ion channel in 0.05 MOI HIV1 Ba-L chronically infected in 7-14 days differentiated human MDM cells assessed as viral inhibition at 10 uM after 7 days post treatment; type: cell-based; conditions: Human immunodeficiency virus 1
In short: (§2)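 Chronic infection model: MDM were incubated with HIV-1 Ba-L for 3 h and left 7 days unwashed, then washed three times and given a single 10 μM dose (DMSO control). Supernatants were sampled routinely for RT activity. In the washout arm, compound was removed and cells kept drug-free for an additional 20 days.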

[7] = Cytotoxicity against human MDM cells assessed as cell viability at 0 to 10 uM by MTT assay; type: cell-based; conditions: read-out: Activity
In short: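 Infected day 14 MDM were exposed to compound, up to 10 μM in parallel antiviral assays or extended to 1,000 μM for TC50. On day 7, half the medium was removed and 100 μg MTT added per well for 5 h at 37°C. Formazan was dissolved in acidified isopropanol with 10% Triton X-100 and A560 read. Viability was expressed vs DMSO controls; TC50 by nonlinear regression (n = 3).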

[8] = Inhibition of Vpu ion channel in HIV1 92TH001 in human MDM assessed as inhibition of vrius release; set-up: species or system Human immunodeficiency virus 1
[9] = test system: Human immunodeficiency virus 2; assay: Antiviral activity against 0.05 MOI HIV2 noncytopathic strain chronically infected in 7-14 days differentiated human MDM cells assessed as viral inhibition measured after 7 days; type: functional
In short: (§3)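 Day 14 MDM from three seronegative donors were infected at MOI 0.05 for 7 days, then washed free of extracellular virus. Cultures then ran a further 7 days with or without 10 μM BIT225, from day 21. Day 28 supernatants were assayed by RT activity ELISA. Percent inhibition was taken versus untreated controls, as mean of three donors.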

[10] = test system: Human immunodeficiency virus 2; assay: Antiviral activity against 0.05 MOI HIV2 cytopathic strain chronically infected in 7-14 days differentiated human MDM cells assessed as viral inhibition measured after 7 days; type: functional; in short: as §3
PBMC = assay: Inhibition of Vpu ion channel in 0.05 MOI HIV1 NL4-3 infected in human PBMC cells assessed as viral inhibition measured at 10 uM after 7 days by […]; conditions: Human immunodeficiency virus 1
MDM [11] = assay: Inhibition of Vpu ion channel in 0.05 MOI HIV1 Ba-L infected in 10 days differentiated human MDM cells assessed as number of gag copy; type: cell-based; conditions: Human immunodeficiency virus 1; in short: as §1
[12] = test system: Human immunodeficiency virus 1; assay: Antiviral activity against HIV1 Ba-L […] assessed as inhibition integration of virus to host cell genome at 10 uM; type: functional; set-up: scale not given: the % may be the effect or the level left
In short: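 Run in TZM-bl indicator cells (HIV-1 integration activates luciferase), not MDM, infected with HIV-1Ba-L in the presence of BIT225 across 0.3125 to 10 μM. Lysates were given luciferin and light was read on an illuminometer. Percent inhibition of integration was taken relative to DMSO-treated control. Data are from three separate experiments.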

MDM [13] = assay: Inhibition of Vpu ion channel in 0.001 MOI HIV1 Ba-L infected in 14 days differentiated human MDM cells assessed as viral inhibition by RT assay; type: cell-based; set-up: scale not given: the % may be the effect or the level left; conditions: Human immunodeficiency virus 1; in short: as §1
MDM [14] = assay: Inhibition of Vpu ion channel in 0.05 MOI HIV1 Ba-L acutely infected in 14 days differentiated human MDM cells assessed as reverse transcriptase activity after 21 days relative to control; type: cell-based; conditions: Human immunodeficiency virus 1
In short: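 Day 14 MDM were acutely infected with HIV-1 Ba-L at MOI 0.05 for 3 h, washed three times with PBS, then cultured a further 7 days in DMEM10+ with 10 μM compound or equal DMSO. Virus release was measured as supernatant RT activity on day 21 of culture, relative to DMSO controls.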

[15] = Inhibition of Vpu ion channel in HIV1 MDR3761 in human MDM assessed as inhibition of vrius release; set-up: species or system Human immunodeficiency virus 1
[16] = Inhibition of Vpu ion channel in HIV1 5705.72 in human MDM assessed as inhibition of vrius release; set-up: species or system Human immunodeficiency virus 1
MDM [17] = assay: Inhibition of Vpu ion channel in 0.01 MOI HIV1 Ba-L infected in 10 days differentiated human MDM cells assessed as viral inhibition by TZM-bl infectivity assay; type: cell-based; conditions: Human immunodeficiency virus 1; in short: as §1
[18] = Selectivity index, ratio of TC50 for human MDM cells to EC50 for HIV1 1064.52 infected in human MDM cells; type: toxicity, cell-based; conditions: read-out: Selectivity Index
MDM [19] = assay: Inhibition of Vpu ion channel in 0.05 MOI HIV1 Ba-L chronically infected in 7-14 days differentiated human MDM cells assessed as viral inhibition at 10 uM after 7 days post treatment measured after 20 days drug washout period; type: cell-based; conditions: Human immunodeficiency virus 1; in short: as §2
[20] = Selectivity index, ratio of TC50 for human MDM cells to EC50 for HIV1 92TH001 infected in human MDM cells; type: toxicity, cell-based; conditions: read-out: Selectivity Index
[21] = Inhibition of Vpu ion channel in HIV1 G-92NG003-G3 in human MDM assessed as inhibition of vrius release; set-up: species or system Human immunodeficiency virus 1
PM1 = assay: Inhibition of Vpu ion channel in 0.05 MOI HIV1 NL4-3 infected in PM1 cells assessed as viral inhibition measured at 10 uM after 7 days by […]; conditions: Human immunodeficiency virus 1
MDM [22] = assay: Inhibition of Vpu ion channel in 0.05 MOI HIV1 Ba-L infected in 14 days differentiated human MDM cells assessed as number of gag copy; type: cell-based; conditions: Human immunodeficiency virus 1; in short: as §1

Cn1cc(-c2cccc3cc(C(=O)NC(=N)N)ccc23)cn1
Activity [1]: Active | inhibition (MT2): 38.8% | EC50 [2]: 14.4 µM | selectivity ratio [3]: 14 | Activity [4]: inactive | Activity (MDM [5]): 1160 | Activity (MDM [6]): Active | viability at up to 10 µM [7]: > 96% | EC50 [8]: 1.5 µM | inhibition (INH) [9]: 13.4% | inhibition (INH) [10]: 6.1% | inhibition (PBMC): 56.8% | Activity (MDM [11]): Active | Activity [12]: 6% | Activity (MDM [13]): 77% | Activity (MDM [14]): < 6 U/ml | EC50 [15]: 5.1 µM | EC50 [16]: 5.1 µM | inhibition (MDM [17]): 90.4% | selectivity ratio [18]: 61.9 | Activity (MDM [19]): inactive | selectivity ratio [20]: 140 | EC50 [21]: 1.6 µM | inhibition (PM1): 21% | Activity (MDM [22]): Active

Source: ChEMBL document CHEMBL1240369, “Antiviral efficacy of the novel compound BIT225 against HIV-1 release from human macrophages” (Antimicrob Agents Chemother, 2010)
